Drawing on ChEMBL document CHEMBL1759995, “Potential CRF1R PET imaging agents: N-fluoroalkyl-8-(6-methoxy-2-methylpyridin-3-yl)-2,7-dimethyl-N-alkylpyrazolo[1,5-a][1,3,5]triazin-4-amines” (Bioorg Med Chem Lett, 2011), this text covers IC50 and logD for eight compounds.

Data set [1] deals with T1, Corticotropin-releasing factor receptor 1 (Rattus norvegicus, UniProt P35353).
T1 sequence (P35353 whole entry): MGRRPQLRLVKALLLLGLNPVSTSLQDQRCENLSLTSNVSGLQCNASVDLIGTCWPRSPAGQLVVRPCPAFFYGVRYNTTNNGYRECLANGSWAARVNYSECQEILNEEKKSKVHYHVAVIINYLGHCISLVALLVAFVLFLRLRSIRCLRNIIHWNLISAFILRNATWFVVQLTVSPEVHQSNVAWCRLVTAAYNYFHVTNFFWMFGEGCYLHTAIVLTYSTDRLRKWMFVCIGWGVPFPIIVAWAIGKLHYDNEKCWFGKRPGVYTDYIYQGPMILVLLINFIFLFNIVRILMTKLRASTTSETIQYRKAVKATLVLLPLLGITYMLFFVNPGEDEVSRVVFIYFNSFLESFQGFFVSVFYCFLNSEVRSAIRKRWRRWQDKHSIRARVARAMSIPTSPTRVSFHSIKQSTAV
As to the kind of experiment: Displacement of [125I]-o-CRF from CRF1 receptor in rat frontal cortex by rapid filtration technique. The class given is tissue-based. In short, it runs like this:
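Frozen rat frontal cortex homogenized in 50 mM HEPES (pH 7.0 at 23 °C) with MgCl2, EGTA, protease inhibitors, 0.005% Triton X-100, bacitracin and 0.1% ovalbumin; pellet washed twice by centrifugation at 32,000 g. Membranes (25 µg/well) incubated with 150 pM 125I-o-CRF and compounds 2 h at 21 °C. Bound ligand captured on PEI-treated GF/B filters, washed with ice-cold PBS/0.01% Triton. IC50 from inhibition of specific binding.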
In general terms: Displacement assays read how much labelled ligand stays bound in the presence of the test substance.

Data set [2] can be described thus: Lipophilicity, log D of the compound in octanol-phosphate buffer at pH 7.4 by Shake flask method. The class given is physicochemical. The method in brief: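 Shake-flask partitioning between 25 mM phosphate buffer (pH 7.4) and octanol, both pre-saturated by mixing and standing overnight. A 1.0 mg sample dissolved in 1 mL octanol and added to 50 mL octanol-saturated buffer.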

The IC50 is the concentration that inhibits the measured activity by half. High values mean weaker potency in that assay, low ones greater potency in that assay. The logD is lipophilicity at a set pH, counting ionised and neutral species. Lower therefore signals lower lipophilicity.

With `COc1ccc(-c2c(C)nn3c(N(CCC#N)CCCF)nc(C)nc23)c(C)n1`, the IC50 in data set [1] stood at 6.5 nM. In data set [2], this compound came in with a log distribution coefficient (logD) of 3.5.
In the same order, the values of `COCCN(CCCF)c1nc(C)nc2c(-c3cnc(OC)nc3OC)c(C)nn12` are over 10000 nM and 1.8.
The like results for `COCCN(CCF)c1nc(C)nc2c(-c3ccc(OC)nc3C)c(C)nn12` were, in that order, 5.5 nM and 4.6.
Regarding `COCCN(CCCF)c1nc(C)nc2c(-c3ccc(OC)nc3)c(C)nn12`, in data set [1], the IC50 was found to be 35 nM. The compound also gave a logD in data set [2] of 3.4.
In the same order, the values of `CCN(CCCF)c1nc(C)nc2c(-c3ccc(OC)nc3C)c(C)nn12` are 1.6 nM and 4.8.
The like results for `CCN(CCF)c1nc(C)nc2c(-c3ccc(OC)nc3C)c(C)nn12` were, in that order, 5.8 nM and 4.5.
In the same order, the values of `COCCN(CCCF)c1nc(C)nc2c(-c3ccc(OC)nc3C)c(C)nn12` are 1.9 nM and 4.1.
In data set [1], `COCCN(CCCF)c1nc(C)nc2c(-c3cnc(OC)nc3)c(C)nn12` gave an IC50 of 390 nM. The same compound came in with a logD in data set [2] of 3.2.
